The nature of data set [1]: Cytotoxicity against mouse BMDM after 96 hrs by MTT assay. The procedure, abridged:
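Host-cell MTT test on mouse bone-marrow-derived macrophages (L-929 conditioned medium): 5000 cells/well were exposed to 100, 200 and 300 μM. MTT was added, cells were lysed with acidic isopropanol and read at 570 nm.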
For orientation: Tetrazolium assays rely on reduction of a dye to a coloured formazan, in cell work by metabolically active cells.

For data set [2], the system named is Leishmania braziliensis. Kind of data set: Antileishmanial activity against promastigotes of Leishmania (V.) braziliensis MHOM/CO/87/UA301 after 96 hrs by MTT assay. Type of data set: functional, organism-based. To be noted: MHOM/CO/87/UA301, 96 h.
Data set [3] deals with Leishmania braziliensis. Put plainly: Induction of acidocalcisomes alkalinization in Leishmania (V.) braziliensis MHOM/CO/87/UA301 at 1 uM up to 1400 seconds using acridine orange staining. Type of data set: functional, organism-based.
The subject of data set [4] is Leishmania braziliensis. Kind of data set: Induction of acidocalcisomes alkalinization in Leishmania (V.) braziliensis MHOM/CO/87/UA301 at 6 uM up to 1200 seconds using acridine orange staining. The data set is classed as functional, organism-based. Put shortly:
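Promastigotes (10⁹ cells/mL), washed twice in KCl/Tris buffer, were loaded with 2 μM acridine orange for 5 min at 29 °C. Fluorescence (ex 488, em 530 nm) was recorded in a stirred cuvette at 29 °C.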

Data set [5] has as its system Leishmania braziliensis. Kind of data set: Reduction of mitochondrial membrane potential in Leishmania (V.) braziliensis MHOM/CO/87/UA301 assessed as increase in fluorescence at 6 uM up to 1400 seconds using rhodamine 123 by spectrofluorimeter analysis. The data set is classed as functional, organism-based. The procedure, abridged:
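Fluorescence (ex 488, em 530 nm) was followed in a spectrofluorimeter at 29 °C under continuous agitation. FCCP served as protonophore comparator.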

Data set [6] is described as follows: Cytotoxicity against mouse BMDM at 20 to 100 uM after 96 hrs by MTT assay.
Data set [7] concerns Leishmania braziliensis. Put plainly: Antileishmanial activity against amastigotes of Leishmania (V.) braziliensis MHOM/CO/87/UA301 infected in BMDM assessed as reduction of intracellular amastigotes after 96 hrs by Giemsa staining. Type of data set: functional, organism-based. To be noted: MHOM/CO/87/UA301, BMDM. The procedure, abridged: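 Mouse bone-marrow macrophages, differentiated in L-929 conditioned medium, were mixed 1:10 with promastigotes in DMEM + 10% FBS. Co-cultures sat on glass coverslips for 18 h at 37 °C, 5% CO2. Medium was then replaced with compound-containing medium for 96 h. Cells were Giemsa-stained and counted. EC50 was based on the number of amastigotes per macrophage; triplicate.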

For data set [8], the system named is Leishmania braziliensis. Kind of data set: Effect on sterol biosynthesis in Leishmania (V.) braziliensis MHOM/CO/87/UA301 assessed as endogenous squalene level at 6 uM (reference value: 22.7 +/- 0.12%).
Data set [9] deals with Leishmania braziliensis. Put plainly: Effect on sterol biosynthesis in Leishmania (V.) braziliensis MHOM/CO/87/UA301 assessed as exogenous cholesterol level at 6 uM (reference value: 13.6 +/- 0.51%).
Data set [10] deals with Leishmania braziliensis. Kind of data set: Effect on sterol biosynthesis in Leishmania (V.) braziliensis MHOM/CO/87/UA301 assessed as endogenous 14-desmethyl 5-dehydroepisterol level at 6 uM (reference value: 63.7 +/- 1.02%).

pEC50, pIC50: −log10 of the molar value. Active and inactive are the calls of the source. The rule behind the calls is not given here.

The term pIC50 denotes the negative decadic logarithm of the IC50, by convention in mol/L. A high value points to a small IC50. On to `CCCCCCCCCCCCCCCCOP(=O)([O-])OCC[N+](C)(C)C` [MILTEFOSINE], for which the pIC50 in data set [1] was at most 3.70; in the data set on Leishmania braziliensis [2], at least 4.30.
Molecule `CCc1ccc2nc(-c3ccc4c(c3)OCO4)ccc2c1` showed a pIC50 with Leishmania braziliensis [2] of at most 4.30.
The same measure, in the same setting: with `Cc1ccc2nc(-c3ccc4c(c3)OCO4)ccc2c1` the figure was at most 4.30.
As for `CO[C@@H]1C[C@@H](C[C@H]2CC[C@H](C)[C@H]([C@@H](C)C(=O)O)O2)O[C@]2(O[C@](C)([C@H]3CC[C@@](C)([C@@H]4O[C@@H]([C@H]5O[C@@](O)(CO)[C@H](C)C[C@@H]5C)C[C@@H]4C)O3)C[C@H]2C)[C@@H]1C`, the result in the data set on Leishmania braziliensis [3] was Active.
On to `c1ccc2nc(-c3ccc4c(c3)OCO4)ccc2c1`, for which the negative-log IC50 (pIC50) in the data set with Leishmania braziliensis [2] was at most 4.30.
`CCN(CC)CCCCCCNc1cc(OC)cc2c(C)ccnc12` [SITAMAQUINE]: the figures for the pIC50 (in data set [1]; in the data set with Leishmania braziliensis [2]) were at least 4.00 and at least 4.30, respectively.
In the data set with Leishmania braziliensis [2], `COc1ccc2nc(-c3ccc4c(c3)OCO4)ccc2c1` showed a negative-log IC50 (pIC50) of at most 4.30.
Still for that read-out and setting: with `Cc1cc(C)c2ccc(-c3ccc4c(c3)OCO4)nc2c1` the figure was at most 4.30.
Turning to `Cc1cc(C)c2ccc(-c3ccccc3)nc2c1`, the pIC50 in data set [1] is at least 4.00; with Leishmania braziliensis [2], at least 4.30.
As a reminder, the pEC50 is −log10 of the EC50, conventionally taken in molar units. On to `CCc1ccc2nc(-c3ccccc3)ccc2c1`, for which the values for the pIC50 (in data set [1]; in the data set with Leishmania braziliensis [2]) were at most 3.70 and at least 4.30, respectively. Besides, the outcome with Leishmania braziliensis [4] and in the data set on Leishmania braziliensis [5] was Active. Moreover, the Activity result in [6] is given as “Non-toxic”. Besides, the pEC50 with Leishmania braziliensis [7] was 4.70. For the same molecule, the mass % of sterol at 6 µM with Leishmania braziliensis [8] was 64.3%; in the data set with Leishmania braziliensis [9], 12.3%; with Leishmania braziliensis [10], 23.4%.
